Results from paper PMC12866962 (Cell host & microbe, 2026).
Blank lines part the entries; values can stand above or below the molecule they belong to.

How the values were obtained:
[1] = test system: BaY2 Thoeris system (type II); test: Thoeris protection in liquid media; type: cell-based; conditions: for Inhibition of BaY2 Thoeris (phage-induced host population lysis), in words: B. subtilis expressing BaY2 Thoeris, phage SPO1, liquid culture
[2] = test system: ThsB (BaY2ThsB or ArThsB); test: Thermal shift assay; type: binding; conditions: 5 µM protein, 1 mM compound, in the presence of NAD+
In short: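 BaY2ThsB or ArThsB was mixed with test compound or buffer in 10 mM HEPES pH 7.5, 150 mM NaCl, 5 mM MgCl2 with NAD+.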

BaY2ThsB [3] = molecular target: T1, BaY2ThsB (Bacillus amyloliquefaciens, UniProt I2C644); type: cell-based; conditions: for His-ADPR production by ThsB: 500 µM of compound, SPO1-infected B. subtilis Pspank-BaY2ThsB, LC-HRMS
BaY2ThsB [4] = molecular target: T1, BaY2ThsB; test: IP6C-ADPR pull-down with BaY2ThsB; type: binding, Bacillus amyloliquefaciens Y2; conditions: protein purified from E. coli cells grown with 1.25 mM IP6C
In short: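 E. coli TOP10 co-expressing DelTM-ThsA-TwinStrep and ThsB-His12 from one pBAD operon was induced at OD600 0.6 with 0.2% L-arabinose, with or without test compound, then grown overnight at 16 °C. ThsB was captured on His-tag magnetic beads, heat-denatured 5 min at 98 °C and centrifuged. Supernatant was analysed by LC-MS (extracted ion chromatogram of conjugate).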

BaY2ThsA^Macro [5] = molecular target: T2, BaY2ThsA^Macro (Bacillus amyloliquefaciens, UniProt I2C645); test: IP6C-ADPR and His-ADPR pull-down with BaY2ThsA^Macro; type: binding, Bacillus amyloliquefaciens Y2
BaY2ThsA^Macro [6] = molecular target: T2, BaY2ThsA^Macro; test: Saturation transfer difference; type: binding, Bacillus amyloliquefaciens Y2; conditions: 10 µM BaY2ThsA^Macro, 1 mM IP6C-ADPR, competed with 1 mM ADPR
EcThsA^Macro = test: ITC experiment; type: binding, Escherichia coli
[7] = test system: ThsA from Escherichia coli; conditions: homologous ThsA from Escherichia coli; cited from earlier work
[8] = test system: BaY2 Thoeris system (type II); test: Phage reproduction of SPO1; type: cell-based; conditions: PFUs 15 hours post-infection; 1 mM of compound 1, 333 µM of IP6C, 1 mM of compound 5
In short: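 B. subtilis overnight culture diluted 1:100 in LB; 180 µL added to wells with 2 µL compound stock (DMSO or water). Preincubated 30 min at 30 °C, then ~10,000 PFU SPO1 added; grown at 30 °C, 208 rpm, OD600 every 30 min. After 15 h, cleared supernatant (16,000 g, 10 min) titred by 5 µL drops of 1:10 dilutions on undefended B. subtilis soft-agar lawns.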

[9] = test system: P. aeruginosa MRSN11538 Thoeris system cloned into P. aeruginosa PAO1; test: Thoeris protection in liquid media, P. aeruginosa PAO1:Thoeris + Lit1; type: cell-based; conditions: Pseudomonas aeruginosa, PAO1, read-out: IC50 (inhibition of type II Thoeris in P. aeruginosa PAO1:Thoeris)
[10] = test system: P. aeruginosa MRSN11538 Thoeris system cloned into P. aeruginosa PAO1; test: Phage reproduction of Lit1 on P. aeruginosa PAO1:Thoeris II; type: cell-based, Pseudomonas aeruginosa; conditions: PFUs 15 hours post-infection; 1 mM of IP6C, 8.2 mM of nicotinamide
In short: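 Overnight P. aeruginosa diluted 1:100 into LB + 10 mM MgSO4. 180 µL went into wells holding 2 µL test compound stock in DMSO or water. After 30 min at 37 °C, ~10,000 PFU Lit1 was added and OD600 read every 30 min at 37 °C. At 15 h, supernatant (16,000 g, 10 min) was titred by drop plaque assay on undefended P. aeruginosa.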

[11] = test system: E. faecalis DS16 Thoeris system cloned into E. faecalis OG1RF; test: Thoeris protection in liquid media, E. faecalis OG1RF:Thoeris + NPV1; type: cell-based; conditions: Enterococcus faecalis, read-out: IC50 (inhibition of type II Thoeris in E. faecalis OG1RF:Thoeris)
[12] = test system: E. faecalis DS16 Thoeris system cloned into E. faecalis OG1RF; test: Phage reproduction of NPV1 on E. faecalis OG1RF:Thoeris; type: cell-based, Enterococcus faecalis; conditions: PFUs 15 hours post-infection; 10 mM of IP6C, 8.2 mM of nicotinamide
In short: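 Overnight E. faecalis was diluted 1:1000 into THB + 10 mM MgSO4 and added to compound-containing wells. After 1 h at 37 °C, ~1,000 PFUs NPV1 were added, with OD600 read every 30 min. At 15 h, culture was spun at 16,000 g for 10 min. Supernatant PFUs were titred by small-drop plaque assay on defenceless E. faecalis and compared with input PFUs. Mean ± SEM, three biological replicates.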

[13] = test system: Thoeris system in the P. aeruginosa MRSN11538 clinical isolate; type: cell-based; conditions: Pseudomonas aeruginosa, read-out: IC50 (sensitization of P. aeruginosa MRSN11538 WT to Lit1)
In short: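 Liquid lysis assay. Host overnight culture diluted 1:100 into LB + 10 mM MgSO4; 180 µL added per well over 2 µL test compound stock (DMSO or water); 30 min at 37 °C before ~10,000 PFU Lit1. OD600 recorded every 30 min at 37 °C. Thoeris strength derived from integrated area under the lysis curve, normalized to no-compound and no-defense controls.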

[14] = test system: Thoeris system in the P. aeruginosa MRSN11538 clinical isolate; test: Phage reproduction of Lit1 on P. aeruginosa MRSN11538; type: cell-based, Pseudomonas aeruginosa; conditions: PFUs 20 hours post-infection; 1 mM of IP6C, 8.2 mM of nicotinamide
[15] = test system: P. aeruginosa PAO1:Thoeris; test: Preliminary phage therapy model in mice infected with PAO1:Thoeris; type: in vivo, BALB/c mice; conditions: PAO1:Thoeris i.p. infection, IP6C only
[16] = Toxicity test of compounds in mice; type: in vivo
[17] = test system: human cell lines (hTERT RPE-1, HDFn); test: Human cell viability assay; type: cell-based; conditions: 72 hours, Cell Titer Glo 2.0
In short: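 hTERT RPE-1 and neonatal dermal fibroblasts were kept in DMEM with 10% FBS, penicillin/streptomycin, 37 °C, 5% CO2, and tested mycoplasma-negative. Cells were seeded at 2,000/well. After 24 h, medium was replaced with 0.1% DMSO vehicle or test compound (stock 1 M in DMSO), six replicate wells per dose. Luminescence was read after 72 h and expressed as percent viability relative to vehicle.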

[18] = test system: Staphylococcus aureus USA300; test: Polymicrobial model culture, S. aureus CFUs; type: cell-based; conditions: 300 µM IP6C, 8.5 hours
[19] = test system: Streptococcus sanguinis SK36; test: Polymicrobial model culture, S. sanguinis CFUs; type: cell-based; conditions: 300 µM IP6C, 8.5 hours
In short: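 S. aureus USA300, S. sanguinis SK36 and P. aeruginosa PAO1:Thoeris II overnights were mixed 1:1:1, then diluted 1:100 into TSB + 0.5% yeast extract + 10 mM MgSO4. Wells received DMSO or test compound, plus Lit1 (MOI 0.0001) or LB. Incubation was 8.5 h at 37 °C, 5% CO2. CFUs were counted before and after by PBS serial dilution on Streptococcus Selective Agar at 37 °C, 5% CO2. Three replicates.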

[20] = Quantification of IP6C in polymicrobial model culture; type: physicochemical; conditions: after 24 hours in polymicrobial co-culture with phage, LC-MS/MS
In short: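 In the three phage-plus-compound polymicrobial cultures, 1 µL was sampled at start and at 24 h and quenched in 1 mL 90% acetonitrile. Analysis used a HILIC column with 20 mM ammonium acetate pH 9.2 containing medronic acid versus acetonitrile, gradient at 0.4 mL/min. MRM monitored 162.1→117 (quantifier) and 162.1→78.1 (qualifier), quantified against a pure-standard calibration curve.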

T2 sequence (I2C645 83-297): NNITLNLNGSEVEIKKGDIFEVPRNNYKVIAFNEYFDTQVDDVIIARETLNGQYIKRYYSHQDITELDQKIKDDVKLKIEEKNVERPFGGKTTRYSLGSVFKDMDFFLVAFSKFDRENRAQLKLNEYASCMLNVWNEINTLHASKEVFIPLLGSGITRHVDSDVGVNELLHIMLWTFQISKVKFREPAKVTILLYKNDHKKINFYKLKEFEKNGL
T1 sequence (I2C644 whole entry): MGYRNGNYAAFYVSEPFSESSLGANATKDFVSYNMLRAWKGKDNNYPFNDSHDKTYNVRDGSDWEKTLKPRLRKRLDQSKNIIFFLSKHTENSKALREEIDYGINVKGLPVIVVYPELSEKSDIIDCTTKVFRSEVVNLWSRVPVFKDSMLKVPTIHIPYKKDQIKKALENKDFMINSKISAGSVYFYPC

SMILES: c1ccn2ccnc2c1 [Compound 26, imidazo[1,2-a]pyridine]
Inhibition of BaY2 Thoeris (phage-induced host population lysis), in words [1]: weak potency

Binding to ThsB (melting temperature shift) [2]: no significant binding
SMILES: N[C@@H](Cc1c[nH]cn1)C(=O)O [histidine, reference compound]

SMILES: NC(=O)c1ccc2n(cc[n+]2[C@@H]2O[C@H](COP(=O)(O)OP(=O)(O)OC[C@H]3O[C@@H](n4cnc5c(N)ncnc54)[C@H](O)[C@@H]3O)[C@@H](O)[C@H]2O)c1 [IP6C-ADPR]
Intracellular concentration of IP6C-ADPR (BaY2ThsB [3]; IPTG-inducible BaY2ThsB expression system, cells grown with IP6C, approximated with IP6C-ADPR standard): around 700 nM
Co-purification of IP6C-ADPR with BaY2ThsB (BaY2ThsB [4]): did not co-purify with BaY2ThsB
IP6C-ADPR detected in purified BaY2ThsA^Macro (BaY2ThsA^Macro [5]; protein co-expressed with BaY2ThsB in E. coli grown with 1.25 mM IP6C): no IP6C-ADPR was detected
Binding to BaY2ThsA^Macro by STD NMR (BaY2ThsA^Macro [6]): binds poorly
Binding to EcThsA^Macro by ITC (EcThsA^Macro): did not reveal any interpretable binding

SMILES: Nc1ncnc2c1ncn2[C@@H]1O[C@H](COP(=O)(O)OP(=O)(O)OC[C@H]2OC(O)[C@H](O)[C@@H]2O)[C@@H](O)[C@H]1O (some centres unmarked) [ADPR]
Kd [7]: 4.6 ± 0.5 µM

SMILES: NC(=O)c1ccc2nccn2c1 [IP6C, imidazo[1,2-a]pyridine-6-carboxamide]
IC50 ([1]; Bacillus amyloliquefaciens, read-out: IC50 (inhibition of BaY2 Thoeris)): 10 µM
Phage reproduction of SPO1 on B. subtilis expressing BaY2 Thoeris [8]: promoted the reproduction of SPO1
Intracellular NAD+ level (BaY2ThsB [3]; 500 µM of IP6C, after SPO1 infection): unchanged
His-ADPR production by ThsB (BaY2ThsB [3]): abolished His-ADPR production
Binding to ThsB (melting temperature shift) [2]: no significant binding
Amount of His-ADPR bound to BaY2ThsA^Macro (BaY2ThsA^Macro [5]; E. coli co-expressing BaY2ThsA^Macro and BaY2ThsB grown with 1.25 mM IP6C): dramatically decreased
IC50 [9]: 19 µM
Phage propagation of Lit1 on P. aeruginosa PAO1:Thoeris II [10]: allowed P. aeruginosa phages to propagate
IC50 [11]: 8200 µM
Phage proliferation of NPV1 on E. faecalis OG1RF:Thoeris [12]: fully rescued phage proliferation
IC50 [13]: 116 µM
Phage propagation of Lit1 on P. aeruginosa MRSN11538 WT [14]: allowed Lit1 phages to successfully propagate
Survival of mice treated with compound only (no phage) [15]: all mice died within one day
Toxicity to mice ([16]; i.p., 50 μL of 20 mg/mL, observed 7 days): not toxic
Food intake and body weight of mice ([16]; mice treated with IP6C): initially eat less and lose weight
Toxicity to human cell lines [17]: not toxic
S. aureus CFUs in polymicrobial mixture [18]: unaffected
S. sanguinis CFUs in polymicrobial mixture [19]: unaffected
Temporal stability: IP6C levels in co-culture [20]: no measurable decrease

SMILES: NC(=O)c1cccnc1 [nicotinamide]
Inhibition of BaY2 Thoeris (phage-induced host population lysis), in words ([1]; listed as 9): fully inhibited the Thoeris defense
His-ADPR production by ThsB (BaY2ThsB [3]): inhibited His-ADPR production
IC50 [9]: 185 µM
Phage propagation of Lit1 on P. aeruginosa PAO1:Thoeris II [10]: allowed P. aeruginosa phages to propagate
IC50 [11]: 1500 µM
Phage proliferation of NPV1 on E. faecalis OG1RF:Thoeris [12]: fully rescued phage proliferation
IC50 [13]: 838 µM
Phage propagation of Lit1 on P. aeruginosa MRSN11538 WT [14]: allowed Lit1 phages to successfully propagate
